Measured values from ChEMBL document CHEMBL1135577, “Synthesis and biological evaluation of structurally highly modified analogues of the antimitotic natural product curacin A” (J Med Chem, 2002).
pIC50: −log10 of the molar value. Active and inactive are the calls of the source. The calls are words filed in the database; no cut-off is given here.

Columns and labels:
[1] = test system: MCF7; test: Tested for 50% growth inhibitory concentration by using MCF-7 cell lines.; assay type: functional; conditions: Homo sapiens
Procedure, shortened: (§1)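 Cultured human tumor cells were seeded at 500-2000 cells/well, allowed to attach for 48 h, then exposed continuously for 48 h to DMSO vehicle or agent at five concentrations (e.g., 50-0.08 μM, 10-0.016 μM or 1-0.0016 μM series), each in quadruplicate. A time-zero plate was included. Cell number was read by MTS/phenazine methanesulfonate at A490-A630. Values are means (N = 4 over 10 concentrations) ± SD.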

[2] = test system: A2780; test: Tested for colchicine binding inhibition, using human ovarian cancer cell lines (at 5 uM ); assay type: functional
Procedure, shortened: (§2)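 [3H]colchicine (5 μM) was incubated with 1 μM tubulin and agent (1-250 μM) or DMSO vehicle (5% v/v) at 30 °C for 15 min or 37 °C for 10 min, in 1 M monosodium glutamate, 0.1 M glucose-1-phosphate, 1 mM MgCl2, 1 mM GTP and 0.5 mg/mL BSA. Samples were filtered through DEAE-cellulose and counted by scintillation. Values are means (N = 9 over four concentrations) ± SD.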

[3] = target: Tubulin (Bos taurus); test: Inhibition of tubulin polymerization of purified bovine brain tubulin
[4] = test system: MCF7; test: Compound was tested for 50% Growth Inhibitory concentration against MCF-7 cell lines.; assay type: functional; conditions: Homo sapiens
Procedure, shortened: (§3)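 Cells (500–2000/well) attached and grew for 48 h, then received DMSO vehicle or agent at five-point 5-fold dilutions (from 50, 10 or 1 μM top) for 48 h, continuous exposure. A time-zero plate was included, and each concentration was run in quadruplicate. Cell number was read by MTS/phenazine methanesulfonate, A490 minus A630. Values are means (N = 4 over 10 concentrations) ± SD.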

[5] = test system: MDA-MB-231; test: Compound was tested for 50% Growth Inhibitory concentration by using MDA - MB231 human breast carcinoma cell lines.; assay type: functional; procedure, shortened: as §3
[6] = test system: A2780; test: Percent of Tubulin polymerization inhibition by using human ovarian cancer cell lines at a concentration of 5 uM; assay type: functional
Procedure, shortened: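 Purified tubulin (10 μM final, 1 mg/mL) was preincubated 15 min at 30 °C with agent in DMSO (4% v/v final) and 0.8 M monosodium glutamate. Samples were chilled to 0 °C, and GTP was added (0.4 mM final). Turbidity at 350 nm was followed for 20 min after a rapid rise to 30 °C. Inhibition was scaled between vehicle without GTP (100%) and GTP plus vehicle (0%). Values are averages of two determinations.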

[7] = test system: A2780; test: Colchicine Binding Inhibition ( CBI ) by using human ovarian cancer cell lines at 5 uM, (values are mean of 9 over 4 concentrations +/- SD); assay type: functional
Procedure, shortened: (§4)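 [3H]-colchicine (5 μM, 2.3 TBq/mmol) and test agent (1–250 μM) or DMSO vehicle (5% v/v) were incubated with 1 μM purified tubulin at 30 °C for 15 min. The medium held 1 M monosodium glutamate, 0.1 M glucose-1-phosphate, 1 mM MgCl2, 1 mM GTP and 0.5 mg/mL BSA. Samples were filtered through DEAE-cellulose stacks, and […] was counted by scintillation. Values are means (N = 9 over four concentrations) ± SD.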

[8] = test system: PC-3; test: 50% Growth inhibitory concentration by using PC -3 human prostate carcinoma cell lines (48h continuous exposure); assay type: functional; conditions: PC-3, 48 h; procedure, shortened: as §1
[9] = test system: 2008; test: 50% Growth inhibitory concentration( GI 50 ) by using 2008 human ovarian carcinoma cell lines.; assay type: functional; procedure, shortened: as §1
[10] = test system: A2780; test: Compound tested for colchicine Binding Inhibition by using human ovarian cancer cell line (at 5 uM ); assay type: functional; procedure, shortened: as §4
[11] = test system: A2780; test: Compound was tested for Tubulin polymerization inhibition by using human ovarian carcinoma cell lines.; assay type: functional
Procedure, shortened: (§5)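 Tubulin (10 μM final, 1 mg/mL) was preincubated with agent in DMSO (4% v/v final) and 0.8 M monosodium glutamate for 15 min at 30 °C, then cooled to 0 °C and GTP (0.4 mM final) added. Turbidity at 350 nm was followed for 20 min at 30 °C. […] Values are averages of two determinations.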

[12] = test system: MDA-MB-231; test: Compound was tested for 50% Growth Inhibitory concentration by using MDA-MB-231 cell lines.; assay type: functional; conditions: Homo sapiens; procedure, shortened: as §1
[13] = test system: A2780; test: Compound was tested for colchicine binding inhibition by using human ovarian carcinoma cell line (at 5 uM ); assay type: functional; procedure, shortened: as §2
[14] = test system: PC-3; test: Compound was tested for 50% growth inhibitory concentration by using human prostate carcinoma cell lines (PC -3); assay type: functional; procedure, shortened: as §1
[15] = test system: 2008; test: Compound was tested for 50% growth inhibitory concentration by using human ovarian carcinoma cell lines (2008); assay type: functional; procedure, shortened: as §1
[16] = test system: A2780; test: Compound was tested for Tubulin polymerization inhibition by using human ovarian cancer cell lines.; assay type: functional; procedure, shortened: as §5
[17] = test system: A2780; test: Compound was tested for colchicine binding inhibition by using human ovarian carcinoma cell lines (at 5 uM );NA means not active; assay type: functional, cell-based; procedure, shortened: as §2
[18] = test system: A2780; test: Compound was tested for Tubulin polymerization inhibition by using human ovarian carcinoma cell lines.;NA means not active; assay type: functional, cell-based; procedure, shortened: as §5
[19] = test system: A2780; test: Compound was tested for colchicine Binding Inhibition by using human ovarian carcinoma cell line (at 5 uM ); assay type: functional; procedure, shortened: as §2
[20] = target: Tubulin (Bos taurus); test: Ability to inhibit the GTP/glutamate-induced polymerization of tubulin

| GI50 [1] [nM] | pIC50 [3] | Structure (SMILES) | inhibition at 5 µM [2] [%] | other results |
| --- | --- | --- | --- | --- |
|  | < 4.30 | CC(C)=C/C=C/CC/C=C\[C@@H]1CSC([C@@H]2C[C@@H]2C)=N1 |  |  |
| 3300 | 5.34 | CCC[C@@H](CC/C(C)=C/C=C/CCCCC1CSC([C@@H]2C[C@@H]2C)=N1)OC (stereo partly drawn) | 1 |  |
| > 10000 | < 4.10 | C=CC[C@@H](CC/C(C)=C/C=C/CC/C=C\[C@@H]1CSC([C@@H]2C[C@@H]2C)=N1)OC(=O)c1ccccc1 | 5 |  |
| > 10000 | < 4.10 | C=CC[C@@H](CC/C(C)=C/C=C/CCCO)OC | 0 |  |
|  | < 4.30 | CCCCCCCc1cccc(CC/C=C\[C@@H]2CSC([C@@H]3C[C@@H]3C)=N2)c1 |  |  |
| 4200 | 5.82 | C=CC[C@@H](CC/C(C)=C/C=C/CC/C=C\[C@H](CSC(=O)[C@@H]1C[C@@H]1C)NC(C)=O)OC | 9 |  |
| > 10000 | 5.27 | C=CC[C@@H](CC/C(C)=C/C=C/CC/C=C\[C@@H]1CSC([C@@H]2C[C@@H]2C)=N1)OCC(F)(F)C(F)(F)C(F)(F)F | 12 |  |
|  | < 4.30 | CCCCCCCCCCCC/C=C\[C@@H]1CSC([C@@H]2C[C@@H]2C)=N1 |  |  |

More lines, now with the values behind:

| Structure (SMILES) | GI50 [1] [nM] | pIC50 [3] | inhibition at 5 µM [2] [%] | other results |
| --- | --- | --- | --- | --- |
| C=CC[C@H](CC/C(C)=C/C=C/CC/C=C\[C@@H]1CSC([C@@H]2C[C@@H]2C)=N1)OC | 180 | 6.17 | 56 |  |
| C=CC[C@@H](CC/C(C)=C/C=C/CC/C=C\[C@@H]1CSC([C@@H]2C[C@@H]2C)=N1)OC [CURACIN A] |  | 6.14 |  | GI50 [4]: 40 nM; GI50 [5]: 96 nM; TPI [6]: 98%; inhibition at 5 µM [7]: 78%; GI50 [8]: 50 nM; GI50 [9]: 35 nM; inhibition at 5 µM [10]: 94% |
| C=CC[C@@H](CC/C=C/C=C/CC/C=C\[C@@H]1CSC([C@@H]2C[C@@H]2C)=N1)OC | 340 |  | 53 |  |
| C=CC[C@@H](CC[C@@]1(C)C[C@@H]1[C@H]1C[C@@H]1CC/C=C\[C@@H]1COC([C@@H]2C[C@@H]2C)=N1)OC |  |  |  | TPI [11]: 59%; GI50 [12]: 18000 nM; inhibition at 5 µM [13]: < 10%; GI50 [14]: 49000 nM; GI50 [15]: 18000 nM |
| C=CC[C@@H](CC/C(C)=C/C=C/CC/C=C\c1csc(C(C)(C)C)n1)OC |  |  | 38 | GI50 [8]: 240 nM; GI50 [9]: 300 nM; TPI [16]: 100% |
| C=CC[C@@H](CC/C(C)=C/C=C/CC/C=C\[C@@H]1CSC([C@H]2C[C@@H]2C)=N1)OC | 990 | 6.11 | 88 |  |
| C/C=C\[C@@H]1CSC([C@@H]2C[C@@H]2C)=N1 |  |  |  | NA [17]: inactive; NA [18]: inactive |
| C=CC[C@@H](CC[C@@]1(C)C[C@@H]1[C@H]1C[C@@H]1CC/C=C\[C@@H]1CSC([C@@H]2C[C@@H]2C)=N1)OC |  |  |  | TPI [11]: 0%; GI50 [12]: > 50000 nM; GI50 [14]: > 50000 nM; inhibition at 5 µM [19]: < 10%; GI50 [15]: > 50000 nM |
| C=CC[C@@H](CC/C(C)=C/C=C/CC/C=C\c1csc([C@@H]2C[C@@H]2C)n1)OC | 300 | 6.13 | 74 |  |
| COc1cc(/C=N\OC/C=C/C=C(\C)CCC(O)c2cccs2)cc(OC)c1OC (stereo not drawn) |  |  |  | TPI [11]: 100%; GI50 [12]: 120 nM; GI50 [14]: 250 nM; inhibition at 5 µM [19]: 48%; GI50 [15]: 240 nM; pIC50 [20]: 6.77 |
| COc1cc(CCCCCCCC(C)CCC(O)c2cccs2)cc(OC)c1OC (stereo not drawn) |  |  | < 10 | GI50 [8]: 21000 nM; GI50 [9]: 26000 nM; TPI [16]: 15% |
